According to ChEMBL document CHEMBL5104202, “Structure-Uptake Relationship Studies of Oxazolidinones in Gram-Negative ESKAPE Pathogens” (J Med Chem, 2022):
Values after ≈ are worked out from the molar mass of the structure shown.

Key:
[1] = system: Escherichia coli; assay: Antibacterial activity against Escherichia coli SQ110 DTC G2032A incubated for 24 hrs by twofold serial dilution method; format: functional
How it was run: (§1)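 E. coli SQDTC (TolC-deficient, single rRNA operon) carrying LZD-resistant 23S rRNA substitutions. Compounds come from 10 mM DMSO stocks and are twofold serially diluted in 96-well plates.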

[2] = system: Pseudomonas aeruginosa; assay: Antibacterial activity against efflux pump lacking/recombinant OM pore producing Pseudomonas aeruginosa assessed as inhibition of bacterial growth; format: functional, organism-based
[3] = system: Pseudomonas aeruginosa; assay: Antibacterial activity against recombinant OM pore producing Pseudomonas aeruginosa assessed as inhibition of bacterial growth; format: functional, organism-based
[4] = system: Acinetobacter baumannii; assay: Antibacterial activity against recombinant OM pore producing Acinetobacter baumannii assessed as inhibition of bacterial growth; format: functional, organism-based
[5] = system: Pseudomonas aeruginosa; assay: Antibacterial activity against efflux pump lacking/recombinant OM pore producing Pseudomonas aeruginosa incubated for 24 hrs by twofold serial dilution method; format: functional
How it was run: (§2)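 MICs by twofold serial dilution in 96-well plates from 10 mM DMSO stocks. Cultures grown in the indicated media; for E. coli, A. baumannii and P. aeruginosa, inducers were 0.1% arabinose, 1% arabinose and 0.1 mM IPTG respectively.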

[6] = system: Escherichia coli; assay: Antibacterial activity against efflux pump lacking/recombinant OM pore producing Escherichia coli incubated for 24 hrs by twofold serial dilution method; format: functional
How it was run: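 E. coli efflux-knockout/hyperporinated strain grown in M9 medium with 50 mM MOPS (pH 7.2) and 0.2% xylose. OM pore induced with 0.1% arabinose. Compounds come from 10 mM DMSO stocks and are twofold serially diluted in 96-well plates.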

[7] = system: Escherichia coli; assay: Antibacterial activity against Escherichia coli SQ110 incubated for 24 hrs by twofold serial dilution method; format: functional; how it was run: as §2
[8] = system: Acinetobacter baumannii; assay: Antibacterial activity against efflux pump lacking/recombinant OM pore producing Acinetobacter baumannii incubated for 24 hrs by twofold serial dilution method; format: functional; how it was run: as §2
[9] = system: Pseudomonas aeruginosa; assay: Antibacterial activity against wild type Pseudomonas aeruginosa assessed as inhibition of bacterial growth; format: functional, organism-based
[10] = system: Acinetobacter baumannii; assay: Antibacterial activity against efflux pump lacking Acinetobacter baumannii assessed as inhibition of bacterial growth; format: functional, organism-based
[11] = system: Staphylococcus aureus; assay: Antibacterial activity against Staphylococcus aureus ATCC 25923 incubated for 24 hrs by twofold serial dilution method; format: functional; how it was run: as §2
[12] = system: Escherichia coli; assay: Antibacterial activity against Escherichia coli SQ110 DTC C2610A incubated for 24 hrs by twofold serial dilution method; format: functional; how it was run: as §1
[13] = system: Pseudomonas aeruginosa; assay: Antibacterial activity against efflux pump lacking Pseudomonas aeruginosa assessed as inhibition of bacterial growth; format: functional, organism-based
[14] = system: Escherichia coli; assay: Antibacterial activity against efflux pump lacking Escherichia coli assessed as inhibition of bacterial growth; format: functional, organism-based
[15] = system: Acinetobacter baumannii; assay: Antibacterial activity against efflux pump lacking/recombinant OM pore producing Acinetobacter baumannii assessed as inhibition of bacterial growth; format: functional, organism-based
[16] = system: Escherichia coli; assay: Antibacterial activity against recombinant OM pore producing Escherichia coli assessed as inhibition of bacterial growth; format: functional, organism-based
[17] = system: Escherichia coli; assay: Antibacterial activity against Escherichia coli SQ110 DTC incubated for 24 hrs by twofold serial dilution method; format: functional; how it was run: as §2
[18] = system: Acinetobacter baumannii; assay: Antibacterial activity against wild type Acinetobacter baumannii assessed as inhibition of bacterial growth; format: functional, organism-based
[19] = system: Escherichia coli; assay: Antibacterial activity against wild type Escherichia coli assessed as inhibition of bacterial growth; format: functional, organism-based
[20] = system: Escherichia coli; assay: Antibacterial activity against efflux pump lacking/recombinant OM pore producing Escherichia coli assessed as inhibition of bacterial growth; format: functional, organism-based
[21] = system: Klebsiella pneumoniae; assay: Antibacterial activity against multidrug resistant Klebsiella pneumoniae ATCC13883 assessed as inhibition of bacterial growth incubated for 24 hrs in M9-MOPS medium by twofold serial dilution method; format: functional
[22] = system: Klebsiella pneumoniae; assay: Antibacterial activity against multidrug resistant Klebsiella pneumoniae ATCC13883 assessed as inhibition of bacterial growth incubated for 24 hrs in MHI medium by twofold serial dilution method; format: functional
[23] = system: Pseudomonas aeruginosa; assay: Antibacterial activity against multidrug resistant Pseudomonas aeruginosa BAA 2109 assessed as inhibition of bacterial growth incubated for 24 hrs in […] medium by twofold serial dilution method; format: functional
[24] = system: Acinetobacter baumannii; assay: Antibacterial activity against multidrug resistant Acinetobacter baumannii Ab5075 assessed as inhibition of bacterial growth incubated for 24 hrs in M9-MOPS medium by twofold serial dilution method; format: functional
[25] = system: Acinetobacter baumannii; assay: Antibacterial activity against multidrug resistant Acinetobacter baumannii AYE assessed as inhibition of bacterial growth incubated for 24 hrs in M9-MOPS medium by twofold serial dilution method; format: functional
[26] = system: Pseudomonas aeruginosa; assay: Antibacterial activity against multidrug resistant Pseudomonas aeruginosa BAA 2108 assessed as inhibition of bacterial growth incubated for 24 hrs in MHI medium by twofold serial dilution method; format: functional
[27] = system: Klebsiella aerogenes; assay: Antibacterial activity against multidrug resistant Klebsiella aerogenes ATCC13048 assessed as inhibition of bacterial growth incubated for 24 hrs in M9-MOPS medium by twofold serial dilution method; format: functional
[28] = system: Klebsiella pneumoniae; assay: Antibacterial activity against multidrug resistant Klebsiella pneumoniae ATCC43816 assessed as inhibition of bacterial growth incubated for 24 hrs in MHI medium by twofold serial dilution method; conditions: ATCC43816, 24 h
[29] = system: Acinetobacter baumannii; assay: Antibacterial activity against multidrug resistant Acinetobacter baumannii AYE assessed as inhibition of bacterial growth incubated for 24 hrs in MHI medium by twofold serial dilution method; format: functional
[30] = system: Acinetobacter baumannii; assay: Antibacterial activity against multidrug resistant Acinetobacter baumannii Ab5075 assessed as inhibition of bacterial growth incubated for 24 hrs in MHI medium by twofold serial dilution method; format: functional
[31] = system: Klebsiella pneumoniae; assay: Antibacterial activity against multidrug resistant Klebsiella pneumoniae ATCC43816 assessed as inhibition of bacterial growth incubated for 24 hrs in M9-MOPS medium by twofold serial dilution method; format: functional
[32] = system: Klebsiella pneumoniae; assay: Antibacterial activity against multidrug resistant Klebsiella pneumoniae ATCC43816 assessed as inhibition of bacterial growth incubated for 24 hrs in MHI medium by twofold serial dilution method; format: functional
[33] = system: Pseudomonas aeruginosa; assay: Antibacterial activity against multidrug resistant Pseudomonas aeruginosa BAA 2109 assessed as inhibition of bacterial growth incubated for 24 hrs in MHI medium by twofold serial dilution method; format: functional
[34] = system: Pseudomonas aeruginosa; assay: Antibacterial activity against multidrug resistant Pseudomonas aeruginosa BAA 2108 assessed as inhibition of bacterial growth incubated for 24 hrs in M9-MOPS medium by twofold serial dilution method; format: functional

| Structure (SMILES) | MIC [1] [µM] | IC50 [2] [µM] | IC50 [3] [µM] | IC50 [4] [µM] | MIC [5] [µM] | MIC [6] [µM] | MIC [7] [µM] | MIC [8] [µM] | IC50 [9] [µM] | IC50 [10] [µM] | MIC [11] [µM] | MIC [12] [µM] | IC50 [13] [µM] | IC50 [14] [µM] | IC50 [15] [µM] | IC50 [16] [µM] | MIC [17] [µM] | IC50 [18] [µM] | IC50 [19] [µM] | IC50 [20] [nM] | further results |
| --- | --- | --- | --- | --- | --- | --- | --- | --- | --- | --- | --- | --- | --- | --- | --- | --- | --- | --- | --- | --- | --- |
| Nc1ncc(-c2ccc(N3C[C@H](CO)OC3=O)cc2F)cn1 | 100 (≈ 30.4 µg/mL) | 33 | > 100 | > 100 | 12.5 | > 100 | > 100 | 50 | > 100 | 53 | 6.25 (≈ 1.9 µg/mL) | 50 (≈ 15.2 µg/mL) | > 100 | 5.9 | 53 | 2 | 25 (≈ 7.61 µg/mL) | > 100 | > 100 | 1500 | – |
| C[n+]1cccc(-c2ccc(-c3ccc(N4C[C@H](CO)OC4=O)cc3F)cc2)c1 | 50 | 18.1 | 28.1 | 13.9 | 25 | 25 | > 100 | 25 | > 100 | 29.7 | 12.5 | 25 | 29.7 | 1.2 | 12.6 | 7.8 | 12.5 | > 100 | 98.4 | 2100 | – |
| O=C(O)c1ccc(-c2ccc(N3C[C@H](CO)OC3=O)cc2F)cc1 | 50 (≈ 16.6 µg/mL) | 8.9 | > 100 | 55.5 | > 100 | 12.5 | > 100 | 50 | > 100 | 12.8 | 6.25 (≈ 2.07 µg/mL) | 25 (≈ 8.28 µg/mL) | > 100 | 54 | 10.2 | > 100 | 25 (≈ 8.28 µg/mL) | > 100 | > 100 | 2600 | – |
| O=C1O[C@@H](CO)CN1c1ccc(-c2cccc(CO)c2)c(F)c1 | – | 13 | > 100 | 10.8 | – | – | – | – | > 100 | 5.4 | – | – | 15.5 | 1.5 | 7.6 | 1.5 | – | 45.8 | 66.9 | 2000 | MIC [21]: 200 µM (≈ 63.5 µg/mL); MIC [22]: > 200 µM; MIC [23]: > 200 µM; MIC [24]: 200 µM (≈ 63.5 µg/mL); MIC [25]: 200 µM (≈ 63.5 µg/mL); MIC [26]: > 200 µM; MIC [27]: > 200 µM; MIC [28]: > 200 µM; MIC [29]: > 200 µM; MIC [30]: > 200 µM; MIC [31]: > 200 µM; MIC [32]: > 200 µM; MIC [33]: > 200 µM; MIC [34]: > 200 µM |
| O=C1O[C@@H](CO)CN1c1ccc(-c2ccc(C(F)(F)F)cc2)c(F)c1 | > 100 | 1.4 | > 100 | 41.1 | > 100 | > 100 | 100 (≈ 35.5 µg/mL) | 6.25 | > 100 | 8 | 3.12 (≈ 1.11 µg/mL) | > 100 | 8 | 4.1 | 3.9 | 35.3 | 25 (≈ 8.88 µg/mL) | > 100 | 88.8 | 2900 | – |
| C[n+]1ccc(-c2ccc(N3C[C@H](CO)OC3=O)cc2F)cc1 | > 100 | 9.4 | 59.7 | 13.8 | > 100 | > 100 | 100 | > 100 | > 100 | 23.3 | > 100 | 100 | 48.8 | 10 | 13.8 | 12.3 | 50 | 59.4 | 13.5 | 11000 | – |
| O=C1O[C@@H](CO)CN1c1ccc(-c2ccc(OC(F)(F)F)cc2)c(F)c1 | > 100 | 3.1 | > 100 | 25.6 | > 100 | > 100 | > 100 | 25 | > 100 | 16.3 | 6.25 (≈ 2.32 µg/mL) | > 100 | 18.6 | 17.2 | 6.4 | 76.9 | 100 (≈ 37.1 µg/mL) | > 100 | > 100 | 18800 | – |
| O=C1O[C@@H](CO)CN1c1ccc(-c2ccc(CO)cc2)c(F)c1 | 50 (≈ 15.9 µg/mL) | 5.5 | > 100 | 5.7 | 6.25 | 25 | > 100 | 12.5 | > 100 | 4.4 | 1.56 (≈ 0.495 µg/mL) | 25 (≈ 7.93 µg/mL) | 5.3 | 3.9 | 4.6 | 17.6 | 12.5 (≈ 3.97 µg/mL) | 45.3 | 67.9 | 3700 | – |
